SMILES strings stand for the structures. Calls of active or inactive are those of the source. The rule behind the calls is not given here. Residues, ends and D or L forms follow the SMILES beside them. *: point of attachment. X1 = CN(C)c1ccc2c3c(cccc13)C(=O)N(CCN*)C2=O

In data set [1] the target is Amyloid-beta precursor protein (Homo sapiens) (UniProt P05067). Put plainly: Inhibition of Amyloid beta 42 (unknown origin) aggregation extracted from Escherichia coli BL21 assessed as decrease in amyloid beta fibril formation incubated for 48 hrs by atomic force microscopy.
Chain of Amyloid-beta precursor protein (Homo sapiens) (P05067 whole entry): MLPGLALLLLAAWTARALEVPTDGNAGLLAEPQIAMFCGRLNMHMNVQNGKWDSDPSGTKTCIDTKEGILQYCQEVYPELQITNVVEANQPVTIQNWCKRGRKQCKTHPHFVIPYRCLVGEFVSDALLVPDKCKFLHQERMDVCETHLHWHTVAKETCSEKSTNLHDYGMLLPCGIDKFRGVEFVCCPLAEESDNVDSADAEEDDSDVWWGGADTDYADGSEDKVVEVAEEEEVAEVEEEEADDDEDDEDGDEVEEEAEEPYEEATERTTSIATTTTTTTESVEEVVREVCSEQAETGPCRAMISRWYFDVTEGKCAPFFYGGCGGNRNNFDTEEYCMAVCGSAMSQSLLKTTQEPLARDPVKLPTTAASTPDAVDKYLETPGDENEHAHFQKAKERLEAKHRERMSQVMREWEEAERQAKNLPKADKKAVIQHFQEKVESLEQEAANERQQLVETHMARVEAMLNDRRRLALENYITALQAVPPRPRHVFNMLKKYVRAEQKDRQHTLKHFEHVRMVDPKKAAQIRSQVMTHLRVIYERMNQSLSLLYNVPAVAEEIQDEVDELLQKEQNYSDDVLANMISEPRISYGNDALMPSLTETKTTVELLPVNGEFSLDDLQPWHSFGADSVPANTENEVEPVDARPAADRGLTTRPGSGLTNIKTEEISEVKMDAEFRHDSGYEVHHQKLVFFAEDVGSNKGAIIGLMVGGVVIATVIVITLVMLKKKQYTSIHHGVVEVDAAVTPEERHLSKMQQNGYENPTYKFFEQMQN
For data set [2] the target is unchanged. Put plainly: Inhibition of Amyloid beta 42 (unknown origin) aggregation extracted from Escherichia coli BL21 assessed as decrease in Cu2+ induced amyloid beta fibril formation incubated for 48 hrs in presence of Cu2+ by atomic force microscopy.
In data set [3] the test system is SH-SY5Y. Put plainly: Neuroprotective activity against amyloid beta 42 and Cu2+ induced toxicity in human SH-SY5Y cells assessed as increase in cell viability at 10 uM incubated for 24 hrs by MTT assay (reference value: 48 %). Type of data set: functional. A digest of the protocol:
(§1)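 SH-SY5Y cells incubated 24 h with Aβ42 fibrils (10 μM) and peptide (10 μM), in the absence or presence of Cu2+ (10 μM). Viability by MTT.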
On the technique in general: Formazan colour is commonly taken as a measure of viable cells.

A short description of data set [4]: Metal chelating activity assessed as compound-Zn2+ complex formation by measuring decrease in fluorescence intensity at 50 uM in presence of ZnCl2 by UV-Visible fluorescence spectroscopic analysis. A digest of the protocol:
(§2)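 Peptide solution at 50 μM mixed 1:1 with Cu2+, Zn2+, Fe3+ or Al3+. NMI emission recorded at λex 450 nm, λem 550 nm, and drop in fluorescence used to indicate complexation. Separate titration with Cu2+ (0–100 μM) into 50 μM peptide used to assess stoichiometry.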

The nature of data set [5]: Metal chelating activity assessed as compound-Cu2+ complex formation measured after 2 mins in presence of CuCl2 by UV-Visible fluorescence spectroscopic analysis.
Data set [6] relates to SH-SY5Y. In words: Neuroprotective activity against amyloid beta 42 induced toxicity in human SH-SY5Y cells assessed as increase in cell viability at 10 uM incubated for 24 hrs by MTT assay (reference value: 55 %). The format is functional. A digest of the protocol:
as §1

Data set [7] has as its system SH-SY5Y. In words: Cytotoxicity against human SH-SY5Y cells at 100 uM incubated for 24 hrs by MTT assay. Type of data set: toxicity, cell-based. The gist of the method: (§3)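 SH-SY5Y cells exposed to peptide (10–100 μM) for 24 h. Viability by MTT.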
A short description of data set [8]: Metal chelating activity assessed as compound-Al3+ complex formation by measuring decrease in fluorescence intensity at 50 uM in presence of AlCl3 by UV-Visible fluorescence spectroscopic analysis. The gist of the method:
as §2

Data set [9] in a line: Antiinflammatory activity in LPS-induced mouse N9 cells assessed as reduction in nitrite production at 10 uM incubated for 24 hrs by griess assay relative to control. The format is functional. The arrangement: scale not given: the % may be the effect or the level left. The gist of the method: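 LPS (1 μg/mL)-stimulated N9 microglia treated with peptide at 10 μM. Nitric oxide quantified as nitrite in the medium by Griess assay. Nitrite in LPS-only cells set as 100%. n = 3, one-way ANOVA.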
(Griess reagent forms a coloured azo dye with nitrite.)

For data set [10], the species on record is Homo sapiens. Put plainly: Binding affinity to Amyloid beta 16 (unknown origin) extracted from Escherichia coli BL21 assessed as increase in absorbance band by circular dichroism spectroscopic analysis.
The species entered for data set [11] is Homo sapiens. In words: Binding affinity to Amyloid beta 16 (unknown origin) extracted from Escherichia coli BL21 by measuring quenching effect incubated for 15 mins in presence of Cu2+ by fluorescence quenching analysis.
The subject of another data set is N9. In words: Antiinflammatory activity in LPS-induced mouse N9 cells assessed as reduction in ROS production at 10 uM incubated for 24 hrs by DCFDA staining based analysis. Type of data set: functional, cell-based. A digest of the protocol: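 N9 cells treated with LPS (1 μg/mL, 24 h) with or without peptide (10 μM, or a concentration series). ROS read with DCFDA fluorescence. n = 3, one-way ANOVA.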

Data set [12] can be described thus: Cytotoxicity against human SH-SY5Y cells assessed as cell viability at 100 uM incubated for 24 hrs by MTT assay relative to control. The format is toxicity, cell-based. Conditions: read-out: Activity. A digest of the protocol: as §3
Data set [13] is described as follows: Antioxidant activity assessed as inhibition of Cu2+ induced ROS production by measuring decrease in fluorescence intensity in presence of Cu2+ and ascorbate at 10 uM measured after 10 mins by absorption spectroscopic analysis. Type of data set: functional. The gist of the method:
(§4)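 Ascorbate added first. After 10 min, redox cycling triggered with Cu2+ alone or peptide–Cu2+ premixed in HEPES (50 mM, pH 7.4). Ascorbate consumption followed by absorbance at 265 nm over time.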

Data set [14] can be described thus: Cytotoxicity against mouse N9 cells at upto 50 uM incubated for 24 hrs by MTT assay. Type of data set: toxicity, cell-based. Conditions: n9, 24 h. A digest of the protocol:
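N9 microglia given a concentration series of peptide. Viability assessed.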

Data set [15] is described as follows: Metal chelating activity assessed as compound-Cu2+ complex formation at 50 uM in presence of CuCl2 by UV-Visible fluorescence spectroscopic analysis. A digest of the protocol:
as §2

The nature of data set [16]: Metal chelating activity assessed as compound-Fe3+ complex formation by measuring decrease in fluorescence intensity at 50 uM in presence of FeCl3 by UV-Visible fluorescence spectroscopic analysis. The gist of the method:
as §2

Data set [17] is described as follows: Metal chelating activity assessed as compound-Cu2+ complex formation by measuring quenching effect measured after 20 mins in presence of CuCl2 by fluorescence quenching analysis.
The nature of data set [18]: Antioxidant activity assessed as inhibition of Cu2+ induced ROS production by measuring decrease in fluorescence intensity in presence of ascorbate and H2O2 at 10 uM measured after 20 mins by absorption spectroscopic analysis. The format is functional.
Data set [19] can be described thus: Antioxidant activity assessed as inhibition of Cu2+ induced ROS production by measuring decrease in fluorescence intensity in presence of Cu2+ and ascorbate at 10 uM by absorption spectroscopic analysis. Type of data set: functional. A digest of the protocol:
as §4

Data set [20] addresses Amyloid-beta precursor protein (Homo sapiens) (UniProt P05067). Put plainly: Inhibition of Amyloid beta 42 (unknown origin) extracted from Escherichia coli BL21 induced ROS production assessed as decrease in fluorescence intensity at 10 uM incubated for 20 mins in presence of Cu2+ and ascorbate by absorption spectroscopic analysis.
Data set [21] in a line: Metal chelating activity assessed as compound-Cu2+ complex formation by measuring decrease in fluorescence intensity at 25 uM in presence of CuCl2 by UV-Visible fluorescence spectroscopic analysis.
Data set [22] is described as follows: Metal chelating activity assessed as compound-Fe3+ complex formation by measuring decrease in fluorescence intensity at 25 uM in presence of FeCl3 by UV-Visible fluorescence spectroscopic analysis.
Data set [23] is described as follows: Metal chelating activity assessed as compound-Al3+ complex formation by measuring decrease in fluorescence intensity at 25 uM in presence of AlCl3 by UV-Visible fluorescence spectroscopic analysis.
Data set [24] is filed under the species Homo sapiens. In words: Binding affinity to Amyloid beta 16 (unknown origin) extracted from Escherichia coli BL21 assessed as maximal quenching in presence of Cu2+ by fluorescence quenching analysis.
Data set [25] can be described thus: Antioxidant activity assessed as inhibition of Cu2+ induced ROS production by measuring decrease in fluorescence intensity in presence of stoichiometric ratio of 1:2 of Cu2+ and ascorbate at 10 uM measured after 10 mins by absorption spectroscopic analysis. Type of data set: functional.
A short description of data set [26]: Antioxidant activity assessed as inhibition of Cu2+ induced ROS production by measuring decrease in fluorescence intensity in presence of stoichiometric ratio of 1:1 of Cu2+ and ascorbate at 10 uM measured after 10 mins by absorption spectroscopic analysis. The format is functional.

Take `NCCCC[C@H](NC(=O)[C@H](Cc1cnc[nH]1)NC(=O)CN)C(=O)O` (H-Gly-His-Lys-OH): the inhibition result in data set [1] and in data set [2] was “inactive” each time.

With `CN(C)c1ccc2c3c(cccc13)C(=O)N(CCNC(=O)[C@H](CCC(N)=O)NC(=O)[C@H](CCCCN)NC(=O)[C@H](Cc1c[nH]cn1)NC(=O)[C@@H](Cc1c[nH]cn1)NC(=O)CN)C2=O`, the Activity is 92% in the data set on SH-SY5Y [3]; ~80% with SH-SY5Y [6]; “Non-Toxic” with SH-SY5Y [7]; 56% in data set [9]; “Non-Toxic” in data set [14]. Further, the inhibition entry in data set [1] and in [2] was “Active” each time. Also, the outcome in data set [4], in data set [8] and in data set [16] was inactive. In addition, the result (in data set [5]; in the data set listed under Homo sapiens [10]; in the data set filed under Homo sapiens [11]; in the data set on N9; in data set [13]; in [15]) was Active. Also, the viability at 24 h, 100 µM in data set [12] is > 90%.

`CN(C)c1ccc2c3c(cccc13)C(=O)N(CCNC(=O)[C@H](CCC(N)=O)NC(=O)[C@H](CCCCN)NC(=O)[C@@H](N)Cc1c[nH]cn1)C2=O`: the Activity is 82% in the data set on SH-SY5Y [3]; ~80% with SH-SY5Y [6]; “Non-Toxic” in the data set on SH-SY5Y [7]; 85% in data set [9]; “Non-Toxic” in data set [14]. Besides, the inhibition result in data set [1] and in [2] was “Active” in each case. The result (in [5]; in data set [17]; in the data set listed under Homo sapiens [10]; in [18]; in the data set with N9; in data set [15]) was Active. Moreover, the outcome in [19] was Active. Besides, the outcome in data set [8] and in data set [16] was inactive. Also, the viability at 24 h, 100 µM in data set [12] is > 90%.

For the molecule `CN(C)c1ccc2c3c(cccc13)C(=O)N(CCNC(=O)[C@H](CCC(N)=O)NC(=O)[C@H](CCCCN)NC(=O)[C@H](Cc1c[nH]cn1)NC(=O)CN)C2=O` (H-GHKQ-X1), the inhibition entry in [1], in [20] and in data set [2] was “Active” throughout.

Turning to `CN(C)c1ccc2c3c(cccc13)C(=O)N(CCNC(=O)[C@@H](N)CCC(N)=O)C2=O`, the inhibition result in data set [1] was “Active”. Besides, the inhibition entry in data set [2] is “inactive”.

`CN(C)c1ccc2c3c(cccc13)C(=O)N(CCNC(=O)[C@H](CCC(N)=O)NC(=O)[C@H](CCCCN)NC(=O)[C@H](Cc1c[nH]cn1)NC(=O)CNC(=O)CN)C2=O` (H-GGHKQ-X1): the result (in data set [21]; in data set [5]; with N9; in [13]) was Active. The outcome (in data set [22]; in data set [23]; in the data set listed under Homo sapiens [10]; in data set [18]; in data set [25]; in data set [26]) was inactive. In addition, the Activity is 85% in the data set on SH-SY5Y [3]; ~80% in the data set with SH-SY5Y [6]; “Non-Toxic” in the data set with SH-SY5Y [7]; 70% in data set [9]; 65% in the data set listed under Homo sapiens [24]; “Non-Toxic” in data set [14]. The inhibition result in data set [1] and in [2] was “inactive” each time. Further, the viability at 24 h, 100 µM in data set [12] was > 90%.
